Assay results: ChEMBL document CHEMBL1144940 (J Med Chem, 2003)
Bridge positions count the residues as written; N and C are the ends. Square brackets hold non-standard residues; d marks the D form. Peptide text beside a SMILES is read from it. d2Nal = N[C@H](Cc1ccc2ccccc2c1)C(=O)O; Pen = CC(C)(S)[C@H](N)C(=O)O; Nle = CCCC[C@H](N)C(=O)O

Columns and labels:
Melanocortin receptor 3 [1] = biological target: T1, Melanocortin receptor 3 (Homo sapiens, UniProt P41968); assay: Agonist activity against human Melanocortin 3 receptor at 10 uM
Melanocortin receptor 5 [2] = biological target: T2, Melanocortin receptor 5 (Homo sapiens, UniProt P33032); assay: Binding affinity against human Melanocortin 5 receptor by gamma-MCH displacement.
Outline: (§1)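 Competition binding on intact HEK293 cells stably expressing the human receptor, seeded 50000 cells/well 48 h earlier. Lysates were gamma-counted. Ki came from competition curves; mean of duplicate experiments in triplicate.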

Melanocortin receptor 3 [3] = biological target: T1, Melanocortin receptor 3; assay: Intracellular cAMP accumulation in human Melanocortin 3 receptor functional assay.
Melanocortin receptor 5 [4] = biological target: T2, Melanocortin receptor 5; assay: Intracellular cAMP accumulation in human Melanocortin 5 receptor functional assay.
Melanocortin receptor 4 [5] = biological target: T3, Melanocortin receptor 4 (Homo sapiens, UniProt P32245); assay: Binding affinity against Melanocortin 4 receptor by gamma-MCH displacement.
Outline: as §1

Melanocortin receptor 4 [6] = biological target: T3, Melanocortin receptor 4; assay: Intracellular cAMP accumulation in Melanocortin 4 receptor functional assay.
Melanocortin receptor 3 [7] = biological target: T1, Melanocortin receptor 3; assay: Binding affinity against human Melanocortin 3 receptor by gamma-MCH displacement.
Outline: as §1

Melanocortin receptor 4 [8] = biological target: T3, Melanocortin receptor 4; assay: Agonist activity against human Melanocortin 4 receptor at 10 uM
Melanocortin receptor 5 [9] = biological target: T2, Melanocortin receptor 5; assay: Agonist activity against human Melanocortin 5 receptor at 10 uM

T3 sequence (P32245 whole entry): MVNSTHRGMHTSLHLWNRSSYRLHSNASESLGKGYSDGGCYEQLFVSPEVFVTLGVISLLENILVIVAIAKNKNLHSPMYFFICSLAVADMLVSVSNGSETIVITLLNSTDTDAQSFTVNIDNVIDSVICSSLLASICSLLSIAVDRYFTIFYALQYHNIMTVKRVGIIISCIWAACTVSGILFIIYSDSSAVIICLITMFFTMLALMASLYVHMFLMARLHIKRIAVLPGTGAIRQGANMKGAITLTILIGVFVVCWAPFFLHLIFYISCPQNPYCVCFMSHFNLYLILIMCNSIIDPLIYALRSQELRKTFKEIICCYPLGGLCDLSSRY
T2 sequence (P33032 whole entry): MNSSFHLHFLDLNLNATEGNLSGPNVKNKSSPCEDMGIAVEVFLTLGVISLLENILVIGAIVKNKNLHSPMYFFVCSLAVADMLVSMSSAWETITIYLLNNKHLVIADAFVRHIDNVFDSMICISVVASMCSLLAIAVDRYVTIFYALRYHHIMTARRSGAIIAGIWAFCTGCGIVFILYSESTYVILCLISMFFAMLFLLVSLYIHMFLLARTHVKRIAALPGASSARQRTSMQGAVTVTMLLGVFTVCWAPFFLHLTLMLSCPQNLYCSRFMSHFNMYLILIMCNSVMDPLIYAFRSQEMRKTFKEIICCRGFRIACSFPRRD
T1 sequence (P41968 whole entry): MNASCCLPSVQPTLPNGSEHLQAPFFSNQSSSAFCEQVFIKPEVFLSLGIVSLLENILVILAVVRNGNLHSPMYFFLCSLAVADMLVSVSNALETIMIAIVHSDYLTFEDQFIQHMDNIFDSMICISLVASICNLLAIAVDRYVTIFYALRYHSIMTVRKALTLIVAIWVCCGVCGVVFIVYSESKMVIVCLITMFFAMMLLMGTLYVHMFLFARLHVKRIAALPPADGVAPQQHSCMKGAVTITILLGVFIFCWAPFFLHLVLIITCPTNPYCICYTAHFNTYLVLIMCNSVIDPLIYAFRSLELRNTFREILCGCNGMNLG

| Activity (Melanocortin receptor 3 [1]) | Ki (Melanocortin receptor 5 [2]) | EC50 (Melanocortin receptor 3 [3]) | EC50 (Melanocortin receptor 5 [4]) | Ki (Melanocortin receptor 4 [5]) | EC50 (Melanocortin receptor 4 [6]) | Ki (Melanocortin receptor 3 [7]) | Activity (Melanocortin receptor 4 [8]) | Activity (Melanocortin receptor 5 [9]) | SMILES |
| --- | --- | --- | --- | --- | --- | --- | --- | --- | --- |
| 77% | – | – | – | – | – | – | – | – | CC(C)[C@H](NC(=O)[C@@H](N)Cc1ccc(O)cc1)C(=O)N[C@H]1C(=O)NCC(=O)N[C@@H](Cc2c[nH]cn2)C(=O)N[C@H](Cc2ccccc2)C(=O)N[C@@H](CCCN=C(N)N)C(=O)N[C@@H](Cc2c[nH]c3ccccc23)C(=O)N[C@H](C(=O)N[C@@H](CCCN=C(N)N)C(=O)N[C@@H](Cc2ccccc2)C(=O)NCC(N)=O)CSSC1(C)C |
| – | 220 nM | 39 nM | 270 nM | > 10000 nM | 83 nM | 240 nM | – | – | CCCC[C@H](NC(=O)[C@@H](NC(=O)[C@@H](N)Cc1ccc(O)cc1)C(C)C)C(=O)N[C@H]1CSSC[C@H](C(=O)N[C@@H](CCCN=C(N)N)C(=O)N[C@@H](Cc2ccccc2)C(=O)NCC(N)=O)NC(=O)[C@H](Cc2c[nH]c3ccccc23)NC(=O)[C@H](CCCN=C(N)N)NC(=O)[C@H](Cc2ccccc2)NC(=O)[C@H](Cc2c[nH]cn2)NC1=O |
| 70% | 14 nM | – | – | 0.22 nM | – | 0.2 nM | 100% | – | CCCC[C@H](NC(=O)[C@@H](NC(=O)[C@@H](N)Cc1ccc(O)cc1)C(C)C)C(=O)NCC(=O)N1CCC[C@H]1C(=O)N[C@H](Cc1ccc2ccccc2c1)C(=O)N[C@@H](CCCN=C(N)N)C(=O)N[C@@H](Cc1c[nH]c2ccccc12)C(=O)N[C@@H](CC(=O)O)C(=O)N[C@@H](CCCN=C(N)N)C(=O)N[C@@H](Cc1ccccc1)C(=O)NCC(N)=O (H-YV[Nle]GP[d2Nal]RWDRFG-NH2) |
| – | – | – | – | – | – | – | – | 100% | CCCC[C@H](NC(=O)[C@@H](NC(=O)[C@@H](N)Cc1ccc(O)cc1)C(C)C)C(=O)NCC(=O)N[C@@H](CCN)C(=O)N[C@@H](Cc1ccccc1)C(=O)N[C@@H](CCCN=C(N)N)C(=O)N[C@H](Cc1ccc2ccccc2c1)C(=O)N[C@@H](CC(=O)O)C(=O)N[C@@H](CCCN=C(N)N)C(=O)N[C@@H](Cc1ccccc1)C(=O)NCC(N)=O |
| 93% | – | – | – | – | – | – | 92% | 16% | CC(C)[C@H](NC(=O)[C@@H](N)Cc1ccc(O)cc1)C(=O)N[C@@H]1CSSC[C@@H](C(=O)N[C@@H](CCCN=C(N)N)C(=O)N[C@@H](Cc2ccccc2)C(=O)NCC(N)=O)NC(=O)[C@H](Cc2c[nH]c3ccccc23)NC(=O)[C@H](CCCN=C(N)N)NC(=O)[C@@H](Cc2ccccc2)NC(=O)[C@H](Cc2c[nH]cn2)NC(=O)CNC1=O |
| – | > 3900 nM | > 10000 nM | > 10000 nM | 460 nM | 250 nM | > 10000 nM | 46% | – | CC(C)[C@H](NC(=O)[C@@H](N)Cc1ccc(O)cc1)C(=O)NC1CSSCC(C(=O)N[C@@H](CCCN=C(N)N)C(=O)N[C@@H](Cc2ccccc2)C(=O)NCC(N)=O)NC(=O)[C@H](Cc2c[nH]c3ccccc23)NC(=O)[C@H](CCCN=C(N)N)NC(=O)[C@@H](Cc2ccccc2)NC(=O)[C@H](Cc2c[nH]cn2)NC(=O)CNC1=O (stereo in doubt) |
| – | > 3900 nM | > 10000 nM | > 10000 nM | > 10000 nM | > 10000 nM | > 10000 nM | – | – | CC(C)[C@H](NC(=O)[C@@H](N)Cc1ccc(O)cc1)C(=O)N[C@H]1CSSC[C@H](C(=O)N[C@@H](CCCN=C(N)N)C(=O)N[C@@H](Cc2ccccc2)C(=O)NCC(N)=O)NC(=O)[C@H](Cc2c[nH]c3ccccc23)NC(=O)[C@H](CCCN=C(N)N)NC(=O)[C@H](Cc2ccccc2)NC(=O)[C@H](Cc2c[nH]cn2)NC(=O)CNC1=O |
| – | 480 nM | > 10000 nM | > 10000 nM | > 10000 nM | > 10000 nM | 480 nM | – | – | CC(C)[C@H](NC(=O)[C@@H](N)Cc1ccc(O)cc1)C(=O)N[C@H]1CSSC(C)(C)[C@@H](C(=O)N[C@@H](CCCNC(=N)N)C(=O)N[C@@H](Cc2ccccc2)C(=O)NCC(N)=O)NC(=O)[C@H](Cc2c[nH]c3ccccc23)NC(=O)[C@H](CCCNC(=N)N)NC(=O)[C@H](Cc2ccccc2)NC(=O)[C@H](Cc2cnc[nH]2)NC(=O)CNC1=O (H-YVCGHFRW[Pen]RFG-NH2; disulfide 3-9) |
| 31% | 17 nM | 2400 nM | 28 nM | 1.5 nM | > 10000 nM | 15 nM | – | 80% | CCCC[C@H](NC(=O)[C@@H](NC(=O)[C@@H](N)Cc1ccc(O)cc1)C(C)C)C(=O)NCC(=O)N[C@@H](Cc1c[nH]cn1)C(=O)N[C@@H](Cc1ccccc1)C(=O)N[C@@H](CCCN=C(N)N)C(=O)N[C@H](Cc1ccc2ccccc2c1)C(=O)N[C@@H](CC(=O)O)C(=O)N[C@@H](CCCN=C(N)N)C(=O)N[C@@H](Cc1ccccc1)C(=O)NCC(N)=O |
| 40% | > 4800 nM | 12 nM | > 10000 nM | 4.6 nM | 44 nM | 12 nM | 100% | – | CCCC[C@H](NC(=O)[C@@H](NC(=O)[C@@H](N)Cc1ccc(O)cc1)C(C)C)C(=O)NCC(=O)N[C@@H](Cc1c[nH]cn1)C(=O)N[C@H](Cc1ccc2ccccc2c1)C(=O)N[C@@H](CCCN=C(N)N)C(=O)N[C@H](Cc1ccc2ccccc2c1)C(=O)N[C@@H](CC(=O)O)C(=O)N[C@@H](CCCN=C(N)N)C(=O)N[C@@H](Cc1ccccc1)C(=O)NCC(N)=O |
| – | 1700 nM | 400 nM | > 10000 nM | 12 nM | > 10000 nM | 150 nM | – | – | CC(C)[C@H](NC(=O)[C@@H](N)Cc1ccc(O)cc1)C(=O)N[C@@H]1C(=O)NCC(=O)N[C@@H](Cc2cnc[nH]2)C(=O)N[C@@H](Cc2ccccc2)C(=O)N[C@@H](CCCNC(=N)N)C(=O)N[C@@H](Cc2c[nH]c3ccccc23)C(=O)N[C@H](C(=O)N[C@@H](CCCNC(=N)N)C(=O)N[C@@H](Cc2ccccc2)C(=O)NCC(N)=O)CSSC1(C)C |
| – | 27 nM | 4.2 nM | 3.2 nM | 2.5 nM | 170 nM | 6.8 nM | – | – | CCCC[C@H](NC(=O)[C@@H](NC(=O)[C@@H](N)Cc1ccc(O)cc1)C(C)C)C(=O)N[C@H]1CSSC[C@@H](C(=O)N[C@@H](CCCNC(=N)N)C(=O)N[C@@H](Cc2ccccc2)C(=O)NCC(N)=O)NC(=O)[C@H](Cc2c[nH]c3ccccc23)NC(=O)[C@H](CCCNC(=N)N)NC(=O)[C@H](Cc2ccccc2)NC(=O)[C@H](Cc2cnc[nH]2)NC1=O |
| – | 1 nM | > 10000 nM | – | – | – | 0.81 nM | 100% | – | CCCC[C@H](NC(=O)[C@@H](NC(=O)[C@@H](N)Cc1ccc(O)cc1)C(C)C)C(=O)NCC(=O)N[C@@H](Cc1c[nH]cn1)C(=O)N[C@H](Cc1ccc2ccccc2c1)C(=O)N[C@@H](CCCN=C(N)N)C(=O)N[C@@H](Cc1c[nH]c2ccccc12)C(=O)N[C@@H](CC(=O)O)C(=O)N[C@@H](CCCN=C(N)N)C(=O)N[C@@H](Cc1ccccc1)C(=O)NCC(N)=O |
| – | – | – | – | 62 nM | – | – | 105% | – | CCCC[C@H](NC(=O)[C@@H](NC(=O)[C@@H](N)Cc1ccc(O)cc1)C(C)C)C(=O)NCC(=O)N[C@@H](Cc1c[nH]cn1)C(=O)N[C@@H](Cc1ccccc1)C(=O)N[C@@H](CCCN=C(N)N)C(=O)N[C@@H](Cc1c[nH]c2ccccc12)C(=O)N[C@@H](CC(=O)O)C(=O)N[C@@H](CCCN=C(N)N)C(=O)N[C@@H](Cc1ccccc1)C(=O)NCC(N)=O |
| – | 120 nM | > 10000 nM | 1.8 nM | 4800 nM | > 10000 nM | 3400 nM | – | – | CCCC[C@H](NC(=O)[C@@H](NC(=O)[C@@H](N)Cc1ccc(O)cc1)C(C)C)C(=O)NCC(=O)NC(C)(C)C(=O)N[C@@H](Cc1ccccc1)C(=O)N[C@@H](CCCN=C(N)N)C(=O)N[C@H](Cc1ccc2ccccc2c1)C(=O)N[C@@H](CC(=O)O)C(=O)N[C@@H](CCCN=C(N)N)C(=O)N[C@@H](Cc1ccccc1)C(=O)NCC(N)=O |
| – | 8.8 nM | 240 nM | 200 nM | 9.6 nM | 340 nM | 5.5 nM | – | – | CCCC[C@H](NC(=O)[C@@H](NC(=O)[C@@H](N)Cc1ccc(O)cc1)C(C)C)C(=O)N[C@H]1CC(=O)NCCCC[C@@H](C(=O)N[C@@H](CCCN=C(N)N)C(=O)N[C@@H](Cc2ccccc2)C(=O)NCC(N)=O)NC(=O)[C@H](Cc2c[nH]c3ccccc23)NC(=O)[C@H](CCCN=C(N)N)NC(=O)[C@H](Cc2ccccc2)NC(=O)[C@H](Cc2c[nH]cn2)NC1=O |
| – | 210 nM | 210 nM | 140 nM | 1200 nM | 360 nM | 1600 nM | – | – | CCCC[C@H](NC(=O)[C@@H](NC(=O)[C@@H](N)Cc1ccc(O)cc1)C(C)C)C(=O)N[C@@H]1CSSC[C@@H](C(=O)N[C@@H](CCCNC(=N)N)C(=O)N[C@@H](Cc2ccccc2)C(=O)NCC(N)=O)NC(=O)[C@H](Cc2c[nH]c3ccccc23)NC(=O)[C@H](CCCNC(=N)N)NC(=O)[C@H](Cc2ccccc2)NC(=O)[C@H](Cc2cnc[nH]2)NC1=O |
| – | 150 nM | 19 nM | 74 nM | > 10000 nM | 200 nM | 150 nM | – | – | CCCC[C@H](NC(=O)[C@@H](NC(=O)[C@@H](N)Cc1ccc(O)cc1)C(C)C)C(=O)N[C@@H]1C(=O)N[C@@H](Cc2c[nH]cn2)C(=O)N[C@@H](Cc2ccccc2)C(=O)N[C@@H](CCCN=C(N)N)C(=O)N[C@@H](Cc2c[nH]c3ccccc23)C(=O)N[C@H](C(=O)N[C@@H](CCCN=C(N)N)C(=O)N[C@@H](Cc2ccccc2)C(=O)NCC(N)=O)CSSC1(C)C (H-YV[Nle][Pen]HFRWCRFG-NH2; disulfide 4-9) |
| – | 210 nM | 36 nM | 450 nM | 22 nM | 9 nM | 68 nM | – | – | CC(C)[C@H](NC(=O)[C@@H](N)Cc1ccc(O)cc1)C(=O)N[C@H]1CSSC[C@@H](C(=O)N[C@@H](CCCN=C(N)N)C(=O)N[C@@H](Cc2ccccc2)C(=O)NCC(N)=O)NC(=O)[C@H](Cc2c[nH]c3ccccc23)NC(=O)[C@H](CCCN=C(N)N)NC(=O)[C@H](Cc2ccccc2)NC(=O)[C@H](Cc2c[nH]cn2)NC(=O)CNC1=O |
